Measurements from the EternaBench riboswitch data.

Test system: MS2 coat protein
Experiment: apparent Kd, MS2 coat protein; higher = weaker binding; RNA-MaP array; FMN 200 µM where present
Method in brief: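 The apparent Kd comes from binding curves fitted cluster by cluster, filtered, and summarised as a median. Those curves followed SNAP-549-labelled MS2 coat protein from 0.7 or 1.5 nM, doubling to 3 µM, on Illumina sequencing-chip clusters where stalled E. coli RNA polymerase had transcribed the designs, without and then with constant ligand. The buffer was 100 mM Tris-HCl pH 7.5, 80 mM KCl, 4 mM MgCl2, BSA, DTT, yeast tRNA and Tween-20, and green signal was normalised to red-channel RNA signal and control-cluster median Fmax.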

[1] = designed as: ON switch for flavin mononucleotide, no ligand
[2] = ligand present: flavin mononucleotide, designed as: ON switch for flavin mononucleotide
[3] = designed as: OFF switch for flavin mononucleotide, no ligand
[4] = ligand present: flavin mononucleotide, designed as: OFF switch for flavin mononucleotide

Row | Sequence | apparent Kd [1] [nM] | apparent Kd [2] [nM] | apparent Kd [3] [nM] | apparent Kd [4] [nM]
1 | AGUGUCAUCGAGAAGGCCCUGACAUGAGGAUCACCCAUGUUGUUACAUGGGAGGAUAUCGAUGAUACAGCUACGUUUCGUAGCA | 12.8 | 5.05 |  | 
2 | UAAUAUUUAUGAUAUUAUGACAGUAGAAGGCUAUACAUGUUGAUACAUGAGGAUCACCCAUGUAUAGAGGAUAUAUACAUAUAU |  |  | 681 | 315
3 | GUCAGCUCGUGAGGAUAUACAUCACUGCUUCGGCAGUGUAUUAAGAGUACAUGAGGAUCACCCAUGUAGAAGGCACGAGCUGAU |  |  | 17.3 | 19.6
4 | GGUCGCAAGUAAGGAUAUGCCUAGGAAACCUAGGCAGAAGGUACAUGAGGAUCACCCAUGUUAACGCAAAGCGAAUAAGCGACC |  |  | 15.8 | 21.5
5 | AUGUCGCACCAGAAGGGUCAACCAAUAAAUUAGACAGGAUAUGGGCGAUAAGUAUGUCGCGACAUGAGGAUCACCCAUGUCCGG | 11.6 | 5.95 |  | 
6 | AUAAGCUCGUCAGGAUAUACGUCACUGCUUCGGCAGUGAGGUAAGAUCACAUGAGGAUCACCCAUGUAGAAGGGACGAGCUUAU |  |  | 5.65 | 14.4
7 | AACACGAGAGGUGUUAUCUAACCACAUGAGGAUCACCCAUGUAAGGAUAUCGCGGCUAUCGGCAUCGAGAAGGUACAGGGUGCA |  |  | 44.1 | 93.6
8 | GUAGCUAUCGGAGGAUAUUCAUACCGGAAACGGACAUGAGGAUCACCCAUGUGGCGAAAGCCCUGGGAGAAGGCCGAUAGCUAC | 382 | 259 |  | 
9 | CGUAUGAUGUCAGGAUAUGACGCUGAGAGCACGUCAGAAGGGACAUGAGGAUCACCCAUGUUGGGCUAAUGAAGCUAUGGCACU |  |  | 14.6 | 43.5
10 | AAACCACAUGAGGAUCACCCAUGUGAGGAUAUGAUACUAUGUACUUCGGUACAUAGUAUCAGAAGGCAUAUGAA |  |  | 24.6 | 25.1
11 | AAAAUUUAUUGAGGAUAUUCAUACACUGCAUACGGAGAAGGCAAACAAUCAUGAGGACAUGAGGAUCACCCAUGUUGUGACCAU | 18.9 | 15.8 |  | 
12 | AGUAAUUACGAAGGAUAUGCGCUCCUCGGGCUCGCAGAAGGUCGUACAUGAGGAUCACCCAUGUGUGAUCGCUCAUAGCCGCAA |  |  | 93.2 | 41.4
13 | UGAUACUAAGAGAAGGUUCAAACUACAUAUUACAUACAUGAGGAUCACCCAUGUUGGUGAAUAAGAAAGGAUAUUUUACUAUAU |  |  | 25.7 | 21.6
14 | GGGUACAUCGGAGGAUAUCAUCUAAAUACAUGAGGAUCACCCAUGUCGAUGGAGACAUCGGAGAUUGAGAAGGCCGAUGUACCG | 5.06 | 5.23 |  | 
15 | GGGCCGGUGGAGAAGGAGCGUGCGAAACGCAUGCUAGGAUAUCCACAUGAGGAUCACCCAUGUGGGAAUAUCUGGUUUUCACAG |  |  | 3.85 | 4.65
16 | UUCAUGUGAGGAUAUGUGAUCUGCUUUCUGUGUAGAUGAUCACAGAAGGCACAUGAGGAUCACCCAUGUAGAUC |  |  | 103 | 79.4
17 | AAACACGGACAUGAGGAUCACCCAUGUGGCGAAAGCCUUGGGAGAAGGCCGUAUGCAAAGCAUACGGAGGAUAUCCAUACCGUG | 18.1 | 6.34 |  | 
18 | UAUUAGUAAGGAUAUCCUUGCAUGGACGAAAGUCCAUGCAAGGAGAAGGUACAUGAGGAUCACCCAUGUUCAUU |  |  | 17.2 | 17.9
19 | UAGAAGUCAGGAUAUCCAGCUCGUCACUUGCGUGAUGAGUUGGAGAAGGGACAUGAGGAUCACCCAUGUAAAGU |  |  | 56.3 | 58.3
20 | AGUCGGAGCAGAGGAUAUACAUGAGGAUCACCCAUGUAAUAAAUCCAAGCCUGGAAACAGGCAAUGUAGAAGGCUGCUCCGACA |  |  | 16.8 | 78.8
21 | UGGAUCAUCGGAGGAUAUCAUGUAUAUACAUGAGGAUCACCCAUGUCGUACGAGAGUACGGAGAUUGAGAAGGCCGAUGAUCCU | 38.8 | 14.9 |  | 
22 | GUAGCAUACCGAGGAUAUUCUAACCGGAAACGGACAUGAGGAUCACCCAUGUGGCGAAAGCCUAGGGAGAAGGCGGAAUGCUAC | 10.5 | 11.6 |  | 
23 | CGCACGAGGCAAGGAUAUGCUGACAUGAGGAUCACCCAUGUGAGCAUGGGUCUGGUACGGGAUCAGCAGAAGGUGCACCGAGGU |  |  | 18.5 | 18.8
24 | GUGGUAUUCGUAGGAUAUCCGUCGCCACCGUGUGGAGAAGGACGAACAUGAGGAUCACCCAUGUAUCAUGGUGUGGGCGUUGUC |  |  | 149 | 148
25 | AGCAGACGAGGAUAUAGAUGGAAUGACAUGAGGAUCACCCAUGUGAUCGAUCUAUUGGGUUUAGAAGGUGUCUGCU |  |  | 15.2 | 15.4
26 | UUGGACGUCGUAGGAUAUGUAGUAUAUUCCUACAUGAGGAUCACCCAUGUUGACAUGGAAGAAGGACAGAAGGACGAUGUCCAU | 6.54 | 5.01 |  | 
27 | CACGUACAUGAGGAUCACCCAUGUUAGGAUAUGCCGGGUAAGAGAAAACUAAAAAUCCGUAGAAGGGACGAAAC |  |  | 34.1 | 33.8
28 | CAAAACAUCUCCGUGUUUGUCGAACAUGAGGAUCACCCAUGUAGAAGGCAUCGCGCGACGCGGGAUGAGGAUAUACGCUGGAUG |  |  | 6.18 | 15.3

Row | Sequence | apparent Kd [1] [nM] | apparent Kd [2] [nM] | apparent Kd [3] [nM] | apparent Kd [4] [nM]
29 | GUCUUCCUAGGAUAUACAUGAGGAUCACCCAUGUAAAGUUUCGUCAAAGGAUAAUCGAGUAGAAGGAGGUGGAU |  |  | 15 | 17.2
30 | UUUAUUAGUUAGAAGGCUUGAUGAAUUACAAUGGACAUGAGGAUCACCCAUGUGUAUUCAUGUCAAGAGGAUAUAGUCAUAUAU | 39.1 | 17.7 |  | 
31 | GUCAGCUCGUGAGGAUAUACAACACUGCUUCGGCAGUGUAUUAAGAUCACAUGAGGAUCACCCAUGUAGAAGGCACGAACUGAU |  |  | 12.9 | 212
32 | CGCAAGGAUACAUGAGGAUCACCCAUGUCAGAAAGGGUAAUCAGAAGGUACAAUUAGAGAUAGAGUAAGGAUAUGAAAUUUGCG | 966 | 313 |  | 
33 | GGUACCAACACAGGAUAUGCUUUCCUUUGGGAAGCAGAAGGGUGAAAACAUGAGGAUCACCCAUGUGGUACCGGGCGUGAGCCC | 534 | 39 |  | 
34 | CAGGUAGACUGAGGAUAUACAAAAGACCUAGUCUAUCUAGGUCAACUCACAUGAGGAUCACCCAUGUAGAAGGCAGUCUGCCUG |  |  | 19.3 | 70.9
35 | GCAGCACACAUUAACAUGAGGAUCACCCAUGUCAAAAGACAUGAGGAUAUGCAUCUGAAGAAGAUGCAGAAGGCAUUGUGCUGC | 467 | 24.2 |  | 
36 | GCGAUAAACGAGGAUAUCGUAUCGGAAACGAUACGAGAAGGUGUAACAUGAGGAUCACCCAUGUUCCUCAACGC |  |  | 38.4 | 38.4
37 | GCGUGGUUCUAGAAGGUGCUAGCGAUAAGCUAGCAAGGAUAUAGACAUGAGGAUCACCCAUGUCUUAGUGAAAUCGACACACGC |  |  | 5.35 | 5.34
38 | UCCUGGCAAGGAUAUACAUGAGGAUCACCCAUGUGGAGUCGAUGCUGAAUUCUAUUGUGUAGAAGGUGCCUUUC |  |  | 49.1 | 62.3
39 | GAGAAGUCAGGAUAUCCAUGGCGGCACUUGCGUGGUGGCGUGGAGAAGGGACAUGAGGAUCACCCAUGUAAAGG |  |  | 165 | 157
40 | AGUGUCAUCCAGAAGGAGAUGGACAUGAGGAUCACCCAUGUUCCAUGAUCUAGGAUAUGGAUGAUACAGCUACGUUUCGUAGCA | 4.61 | 4.73 |  | 
41 | AGCUGUGGCCGAGGAUAUCUAUCUCAUAAAACCGAAAUAUAAUCGGACAUGAGGAUCACCCAUGUAGAGAAGGCGGUCUCAGCA |  |  | 27.6 | 129
42 | UAGAUGGGAGGAUAUGCAUAGAUACAGAUUCAUGUAGUGCUACAUGAGGAUCACCCAUGUAGAAGGCCCGUCUU |  |  | 21.2 | 225
43 | CGUGUUGACGAAGGAUAUGGAUACAUGAGGAUCACCCAUGUAUAUUUUGUGAUCAUAUUUAUGAUCCAGAAGGUCGUUGACACG |  |  | 56.9 | 131
44 | AUCAGCUCGUCAGGAUAUACGUCACUGAGUCAGCAGUGUGGUAAGAUCACAUGAGGAUCACCCAUGUAGAAGGGACGAGCUGAU |  |  | 16.3 | 241
45 | UUUUCGAACCGAGGAUAUCCUUAUAAGAAACAUGAGGAUCACCCAUGUAAAGGGAAUUAUUUGAAGGAGAAGGCGGAUUUUGUU | 50.1 | 32 |  | 
46 | GCAUCCAUAGUGAGGAUAUACCUCUGGAUACAUAGGUAGAAGGCACAUGAGGAUCACCCAUGUUCCUAGGAUGC |  |  | 20.2 | 40.1
47 | UUGAGGAAUUAAGGAUAUUGAGUACAUAUGUUUAACAUGAGGAUCACCCAUGUGGGUUGCGGUAUCGAGAAGGUAAAUUACAAG | 129 | 133 |  | 
48 | CCAACCGUAGGAUAUUCCAAGUCCGACAUGAGGAUCACCCAUGUGUUUCUCUGCGAUUUAGGAGAAGGGCGGUUGG |  |  | 349 | 474
49 | AAGGACUGUAAUAAUGUAGAAAUACAUGAGGAUCACCCAUGUAAGGAUAUCGUCAGGAAUACUGACGAGAAGGUACAUCAGUCC |  |  |  | 25.8
50 | CUUUUGUGAGGAUAUCAGUAGUAAAAUAAUAAAAUAACUACUGAGAAGGCACAUGAGGAUCACCCAUGUUCCUC |  |  | 32.5 | 161
51 | CGCUAAUUAAUUAUAUUAAUUAUACAGGAUAUGUAACAUGAGGAUCACCCAUGUAUUCAAUGUAAACAGAAGGGUAUAUUAGCG |  |  | 10.7 | 16.2
52 | CGGCGGAAAGGAUAUGCAUUAAUAUCAAUAUGUGGGCCACGACAUGAGGAUCACCCAUGUAGAAGGUUCAGCCG |  |  | 21.8 | 16.8
53 | CGAAGUACGUAAGGAUAUACCGUGAGGACAACGGUAGAAGGUACAACAACAUGAGGAUCACCCAUGUGGACCUCUCGGCGUUGU |  |  | 394 | 617
54 | AAAACAUGAGGAUCACCCAUGUUUAGAUCGGUCGAUUGAGGUGAGGAUAUACUAAGUUAAGGCUGGUAGAAGGCACUGGGUACA | 62 | 43.6 |  | 
55 | AAUUUGGAGGGAGGAUAUACAUGAGGAUCACCCAUGUAGCCUAACACGGCUCUCAAUUUCCAAGUGUAGAAGGCCCAACGUGUU |  |  | 13.6 | 48.8
